The nature of data set [1]: Retention time of the compound in sodium phosphate buffer at 10 uM after 60 mins by LC-MS/MS analysis in presence of H2O2. Format: physicochemical. The note with it: 1 h.
Data set [2] can be described thus: Plasma clearance in CD-1 mouse at 1 mg/kg, iv and 3 or 5 mg/kg, po. The format is ADME, organism-based. An outline of the steps: (§1)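 Male CD-1 mice (25−35 g), cannulated Wistar-Han rats (250 g), beagle dogs (12 kg) and cynomolgus monkeys (7 kg), fasted overnight and fed 1.0 or 2.0 h after dosing. iv 1 mg/kg in saline or 12% sulfobutyl ether β-cyclodextrin; po 3 or 5 mg/kg in 0.5% methylcellulose. Parameters calculated from plasma concentration−time data; mean ± SD for n = 3, individual values for n = 2.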

Data set [3] can be described thus: Volume of distribution at steady state in CD-1 mouse at 1 mg/kg, iv and 3 or 5 mg/kg, po. The note with it: in vivo, read-out: Vdss. The format is ADME, organism-based. An outline of the steps:
(§2)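 Male mice, rats, dogs and cynomolgus monkeys, fasted overnight, fed after dosing. Intravenous dose 1 mg/kg in saline or 12% sulfobutyl ether β-cyclodextrin; oral arm 3 or 5 mg/kg in 0.5% methylcellulose. Steady-state volume derived from plasma concentration−time data; mean ± SD for n = 3, individual values for n = 2.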

The nature of data set [4]: Volume of distribution at steady state in cynomolgus monkey at 1 mg/kg, iv and 3 or 5 mg/kg, po. Conditions: in vivo, read-out: Vdss. Format: ADME, organism-based, Macaca fascicularis. A digest of the protocol: as §2
A short description of data set [5]: Elimination half life in cynomolgus monkey at 1 mg/kg, iv and 3 or 5 mg/kg, po. The format is ADME, organism-based, Macaca fascicularis. The note with it: in vivo. An outline of the steps:
as §1

Data set [6] in a line: Oral bioavailability in cynomolgus monkey at 3 or 5 mg/kg. The format is ADME, organism-based, Macaca fascicularis. Conditions: in vivo. An outline of the steps:
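Male CD-1 mice, Wistar-Han rats, beagle dogs and cynomolgus monkeys, fasted overnight and fed after dosing. Given po at 3 or 5 mg/kg in 0.5% methylcellulose, with an iv reference dose of 1 mg/kg. Bioavailability derived from plasma concentration−time data; mean ± SD (n = 3) or individual values (n = 2).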

Data set [7] is described as follows: Fraction unbound in mouse plasma at 2 uM by equilibrium dialysis method. Format: ADME, cell-free. A digest of the protocol: (§3)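 Compound at 2 μM in mouse, rat, dog, monkey or human plasma; unbound fraction measured by equilibrium dialysis and reported as a mean.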
A general note: In equilibrium dialysis only unbound substance equilibrates across the membrane.

Data set [8] can be described thus: Fraction unbound in dog plasma at 2 uM by equilibrium dialysis method. Format: ADME, cell-free, Canis lupus familiaris. A digest of the protocol: as §3
The target in a further data set is T1, Cytochrome P450 1A2 (Homo sapiens, UniProt P05177).
T1 sequence (P05177 whole entry): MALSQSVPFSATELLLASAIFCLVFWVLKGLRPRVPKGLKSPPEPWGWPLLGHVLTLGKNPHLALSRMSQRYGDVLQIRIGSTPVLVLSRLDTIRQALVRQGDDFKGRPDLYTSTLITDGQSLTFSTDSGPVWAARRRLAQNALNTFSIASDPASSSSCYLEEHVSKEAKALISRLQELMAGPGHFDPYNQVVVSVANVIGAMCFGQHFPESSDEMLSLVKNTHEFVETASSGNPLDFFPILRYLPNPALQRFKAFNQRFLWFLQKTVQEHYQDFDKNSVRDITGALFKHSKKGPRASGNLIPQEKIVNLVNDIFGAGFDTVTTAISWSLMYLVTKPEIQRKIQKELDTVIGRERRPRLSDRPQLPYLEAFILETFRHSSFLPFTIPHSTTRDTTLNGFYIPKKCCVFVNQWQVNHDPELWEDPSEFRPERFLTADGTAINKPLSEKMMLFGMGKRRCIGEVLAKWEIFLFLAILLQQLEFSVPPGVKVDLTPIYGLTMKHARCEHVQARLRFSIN
In words: Reversible inhibition of CYP1A2 phenacetin O-deethylase activity in human liver microsomes by LC-MS/MS analysis. The format is ADME. An outline of the steps: (§4)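 Reversible inhibition of the major CYP enzymes tested in human liver microsomes using established protocols.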

The target of the next data set is T2, Cytochrome P450 2C8 (Homo sapiens, UniProt P10632).
T2 sequence (P10632 whole entry): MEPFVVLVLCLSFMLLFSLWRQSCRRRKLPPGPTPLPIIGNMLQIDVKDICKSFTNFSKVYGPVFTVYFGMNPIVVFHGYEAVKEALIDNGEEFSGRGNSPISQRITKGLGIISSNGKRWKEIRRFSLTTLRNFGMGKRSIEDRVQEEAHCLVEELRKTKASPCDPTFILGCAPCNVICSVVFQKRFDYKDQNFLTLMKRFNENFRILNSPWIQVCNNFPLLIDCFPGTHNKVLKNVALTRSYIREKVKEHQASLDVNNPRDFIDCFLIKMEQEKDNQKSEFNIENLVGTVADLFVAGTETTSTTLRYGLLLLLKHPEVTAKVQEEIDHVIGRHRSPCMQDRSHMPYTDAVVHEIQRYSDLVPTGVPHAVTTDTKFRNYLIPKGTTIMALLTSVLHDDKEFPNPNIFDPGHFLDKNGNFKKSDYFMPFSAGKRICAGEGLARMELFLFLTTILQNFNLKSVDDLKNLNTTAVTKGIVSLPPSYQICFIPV
In words: Reversible inhibition of CYP2C8 amodiaquine-N-deethylase activity in human liver microsomes by LC-MS/MS analysis. Format: ADME. A digest of the protocol: as §4
For orientation: Microsomes from liver hold many membrane-bound enzymes, among them those of drug oxidation.

A further data set deals with Cytochrome P450 2D6 (Homo sapiens, UniProt P10635). Kind of data set: Reversible inhibition of CYP2D6 dextromethorphan O-demethylase activity in human liver microsomes by LC-MS/MS analysis. Format: ADME. A digest of the protocol:
as §4

The target of a further data set is Cytochrome P450 2C19 (Homo sapiens, UniProt P33261). In words: Time-dependent inhibition of CYP2C19 in human liver microsomes. Format: ADME. A digest of the protocol:
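Time- and concentration-dependent CYP inhibition assessed by an IC₅₀ shift assay in human liver microsomes.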

Data set [9] is described as follows: Drug excretion in Beagle dog urine at 1 mg/kg, iv. Format: ADME, organism-based, Canis lupus familiaris. The note with it: read-out: Drug excretion. A digest of the protocol:
(§5)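 Male animals (beagle dogs 12 kg, Wistar-Han rats 250 g, cynomolgus monkeys 7 kg), fasted overnight and fed 1.0 or 2.0 h after dosing, water ad libitum. Dosed iv at 1 mg/kg in saline or 12% sulfobutyl ether β-cyclodextrin. Fraction of the iv dose excreted unchanged in urine.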

Data set [10] in a line: Drug excretion in cynomolgus monkey urine at 1 mg/kg, iv. Format: ADME, organism-based, Macaca fascicularis. Conditions: read-out: Drug excretion. A digest of the protocol:
as §5

The text below walks through data of ChEMBL document CHEMBL3632461 (J Med Chem, 2015).

Bounds are passed on as bounds.

Cytochrome P450 2D6, sequence (P10635 whole entry): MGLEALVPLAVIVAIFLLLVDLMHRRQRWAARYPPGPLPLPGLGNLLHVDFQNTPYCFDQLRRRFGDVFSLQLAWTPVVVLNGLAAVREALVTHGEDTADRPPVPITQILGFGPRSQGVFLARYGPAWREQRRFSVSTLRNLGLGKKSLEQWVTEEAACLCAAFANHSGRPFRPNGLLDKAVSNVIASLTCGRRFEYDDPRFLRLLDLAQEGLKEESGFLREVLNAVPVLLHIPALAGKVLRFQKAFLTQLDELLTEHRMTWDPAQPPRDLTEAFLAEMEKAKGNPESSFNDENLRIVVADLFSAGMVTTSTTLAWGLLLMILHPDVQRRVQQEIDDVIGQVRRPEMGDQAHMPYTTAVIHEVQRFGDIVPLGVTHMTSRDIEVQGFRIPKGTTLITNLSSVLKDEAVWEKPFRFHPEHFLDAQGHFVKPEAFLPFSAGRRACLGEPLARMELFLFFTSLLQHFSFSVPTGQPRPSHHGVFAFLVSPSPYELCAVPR
Cytochrome P450 2C19, sequence (P33261 whole entry): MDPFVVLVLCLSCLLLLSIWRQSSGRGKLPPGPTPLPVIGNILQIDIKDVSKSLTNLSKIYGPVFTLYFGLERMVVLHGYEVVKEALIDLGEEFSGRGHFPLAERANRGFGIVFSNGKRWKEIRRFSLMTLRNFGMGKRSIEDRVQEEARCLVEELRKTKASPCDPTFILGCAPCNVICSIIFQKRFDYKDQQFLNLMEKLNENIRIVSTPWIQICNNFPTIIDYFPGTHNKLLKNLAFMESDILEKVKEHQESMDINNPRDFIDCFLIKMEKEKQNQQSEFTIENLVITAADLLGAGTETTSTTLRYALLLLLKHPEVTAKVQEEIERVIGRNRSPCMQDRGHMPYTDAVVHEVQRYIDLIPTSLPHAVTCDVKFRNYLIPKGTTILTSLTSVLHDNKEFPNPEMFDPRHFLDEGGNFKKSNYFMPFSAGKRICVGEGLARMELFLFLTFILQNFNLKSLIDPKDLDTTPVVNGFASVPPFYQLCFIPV

Take `COc1ccc(-c2cc(=O)[nH]c(=S)n2CCO)c(OC)c1`: in data set [1], the Retention_time is 17.49 min.

The molecule `COc1ccc(Cl)cc1-c1cc(=O)[nH]c(=S)n1CC(N)=O` [PF-06282999] gave a clearance in [2] of 10.1 mL/min/kg. Besides, the values for the Vd in data set [3] and in data set [4] were 0.9 L/kg and 1.09 L/kg, respectively. The molecule also had a half-life in data set [5] of 3.28 h. The molecule also came in with a bioavailability in data set [6] of 76%. Further, the fraction unbound at 2 µM in [7] is 0.451; in data set [8] it was 0.46. Also, the IC50 at Cytochrome P450 1A2, against Cytochrome P450 2C8, at Cytochrome P450 2D6 and on Cytochrome P450 2C19 was greater than 100 µM each time. Further, the dose excreted in [9] and in [10] was 26% each time.

Broadly, the half-life is the time in which the quantity being followed falls by half. For orientation: bioavailability means dose-corrected exposure relative to a reference, in per cent. As usually defined, the fraction unbound is free concentration divided by total concentration. In general, IC50 refers to the concentration needed to halve the response being measured.
